Test results reported in ChEMBL document CHEMBL1137710, “Synthesis and in vitro antitumor activity of new quinoxaline derivatives” (2009).

Key:
Format in all cases: functional
HOP-62 = assay: Growth inhibition of human HOP62 cells after 48 hrs by sulforhodamine B assay; conditions: HOP-62, 48 h
Summary of the method: (§1)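 NCI 60-human-tumor-cell-line panel, with compounds tested over a 5-log dose range. Values are taken from dose-response curves as log10 molar concentrations: GI50 is 50% net growth inhibition, TGI is total growth inhibition, and LC50 is 50% net cell death.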

NCI-H460 [1] = assay: Anticancer activity against human NCI-H460 cells assessed as cell growth at 100 uM after 48 hrs by sulforhodamine B assay; conditions: NCI-H460, 48 h, read-out: Activity
786-0 = assay: Growth inhibition of human 786-0 cells after 48 hrs by sulforhodamine B assay; conditions: 786-0, 48 h; summary of the method: as §1
OVCAR-3 = assay: Growth inhibition of human OVCAR-3 cells after 48 hrs by sulforhodamine B assay; conditions: OVCAR-3, 48 h; summary of the method: as §1
NCI-H322M = assay: Growth inhibition of human NCI-H322M cells after 48 hrs by sulforhodamine B assay; summary of the method: as §1
IGROV-1 = assay: Growth inhibition of human IGROV1 cells after 48 hrs by sulforhodamine B assay; conditions: IGROV-1, 48 h; summary of the method: as §1
SK-MEL-5 = assay: Growth inhibition of human SK-MEL-5 cells after 48 hrs by sulforhodamine B assay; conditions: SK-MEL-5, 48 h; summary of the method: as §1
OVCAR-4 = assay: Growth inhibition of human OVCAR4 cells after 48 hrs by sulforhodamine B assay; conditions: OVCAR-4, 48 h; summary of the method: as §1
SF-295 = assay: Growth inhibition of human SF295 cells after 48 hrs by sulforhodamine B assay; conditions: SF-295, 48 h; summary of the method: as §1
[2] = Growth inhibition of human Hs 578T cells after 48 hrs by sulforhodamine B assay; summary of the method: as §1
MCF7 [3] = assay: Anticancer activity against human MCF7 cells assessed as cell growth at 100 uM after 48 hrs by sulforhodamine B assay; conditions: MCF7, 48 h, read-out: Activity
SK-OV-3 = assay: Growth inhibition of human SKOV3 cells after 48 hrs by sulforhodamine B assay; conditions: SK-OV-3, 48 h; summary of the method: as §1
CAKI-1 = assay: Growth inhibition of human Caki1 cells after 48 hrs by sulforhodamine B assay; conditions: CAKI-1, 48 h; summary of the method: as §1
OVCAR-8 = assay: Growth inhibition of human OVCAR8 cells after 48 hrs by sulforhodamine B assay; conditions: OVCAR-8, 48 h; summary of the method: as §1
PC-3 = assay: Growth inhibition of human PC3 cells after 48 hrs by sulforhodamine B assay; conditions: PC-3, 48 h; summary of the method: as §1
COLO 205 = assay: Growth inhibition of human COLO205 cells after 48 hrs by sulforhodamine B assay; conditions: COLO 205, 48 h; summary of the method: as §1
SNB-19 = assay: Growth inhibition of human SNB19 cells after 48 hrs by sulforhodamine B assay; conditions: SNB-19, 48 h
Summary of the method: (§2)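 Run in the NCI 60-human-tumour-cell-line panel, tested over a 5-log dose range. Dose–response curves gave three values per cell line, each as a log10 molar concentration: GI50 (50% inhibition of net cell growth), TGI (total inhibition of net growth) and LC50 (50% net cell death). The mean graph midpoint is the arithmetic mean over all lines, with insensitive lines entered at the highest concentration tested.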

MCF7 [4] = assay: Growth inhibition of human MCF7 cells after 48 hrs by sulforhodamine B assay; conditions: MCF7, 48 h; summary of the method: as §1
OVCAR-5 = assay: Growth inhibition of human OVCAR5 cells after 48 hrs by sulforhodamine B assay; conditions: OVCAR-5, 48 h; summary of the method: as §1
MDA-MB-231 = assay: Growth inhibition of human MDA-MB-231 cells after 48 hrs by sulforhodamine B assay; conditions: MDA-MB-231, 48 h; summary of the method: as §1
SF-268 [5] = assay: Growth inhibition of human SF268 cells after 48 hrs by sulforhodamine B assay; conditions: SF-268, 48 h; summary of the method: as §1
MDA-MB-435 = assay: Growth inhibition of human MDA-MB-435 cells after 48 hrs by sulforhodamine B assay; conditions: MDA-MB-435, 48 h; summary of the method: as §1
UO-31 = assay: Growth inhibition of human UO31 cells after 48 hrs by sulforhodamine B assay; conditions: UO-31, 48 h; summary of the method: as §2
SF-268 [6] = assay: Anticancer activity against human SF268 cells assessed as cell growth at 100 uM after 48 hrs by sulforhodamine B assay; conditions: SF-268, 48 h, read-out: Activity
TK-10 = assay: Growth inhibition of human TK10 cells after 48 hrs by sulforhodamine B assay; conditions: TK-10, 48 h; summary of the method: as §2
KM12 = assay: Growth inhibition of human KM12 cells after 48 hrs by sulforhodamine B assay; conditions: KM12, 48 h; summary of the method: as §1
UACC-257 = assay: Growth inhibition of human UACC257 cells after 48 hrs by sulforhodamine B assay; conditions: UACC-257, 48 h; summary of the method: as §2
NCI-H460 [7] = assay: Growth inhibition of human NCI-H460 cells after 48 hrs by sulforhodamine B assay; conditions: NCI-H460, 48 h; summary of the method: as §1
U-251 = assay: Growth inhibition of human U251 cells after 48 hrs by sulforhodamine B assay; conditions: U-251, 48 h; summary of the method: as §2
NCI-H522 = assay: Growth inhibition of human NCI-H522 cells after 48 hrs by sulforhodamine B assay; conditions: NCI-H522, 48 h; summary of the method: as §1
[8] = read-out: pLC50 (the source's name) (converted)

Q: Which GI50 (HOP-62) does the source give for `COc1ccc(CNc2nc3cc(N)cc(N)c3nc2-c2ccccc2)cc1` here?
A: 17.4 µM

Q: What about the LC50 (HOP-62) of the same compound?
A: 69.2 µM

Q: And the TGI (HOP-62; read-out: pTGI (converted))?
A: 34.7 µM

Q: And the growth at 100 µM (NCI-H460 [1])?
A: 0%

Q: And the GI50 (786-0)?
A: 15.1 µM

Q: What about the CC50 (786-0; [8]) of the same compound?
A: > 100 µM

Q: And the TGI (786-0; read-out: pTGI (converted))?
A: 41.7 µM

Q: And the GI50 (OVCAR-3)?
A: 2.24 µM

Q: What about the CC50 (OVCAR-3; [8]) of the same compound?
A: 38.9 µM

Q: What about the TGI (OVCAR-3; read-out: pTGI (converted)) of the same compound?
A: 7.76 µM

Q: What about the GI50 (NCI-H322M) of the same compound?
A: 22.9 µM

Q: And the LC50 (NCI-H322M)?
A: > 100 µM

Q: What about the TGI (NCI-H322M; read-out: pTGI (converted)) of the same compound?
A: 52.5 µM

Q: And the GI50 (IGROV-1)?
A: 12.9 µM

Q: What about the CC50 (IGROV-1; [8]) of the same compound?
A: 56.2 µM

Q: What about the TGI (IGROV-1; read-out: pTGI (converted)) of the same compound?
A: 26.9 µM

Q: What about the GI50 (SK-MEL-5) of the same compound?
A: 17.8 µM

Q: What about the CC50 (SK-MEL-5; [8]) of the same compound?
A: 56.2 µM

Q: What about the TGI (SK-MEL-5; read-out: pTGI (converted)) of the same compound?
A: 31.6 µM

Q: And the GI50 (OVCAR-4)?
A: 8.13 µM

Q: What about the CC50 (OVCAR-4; [8]) of the same compound?
A: 47.9 µM

Q: And the TGI (OVCAR-4; read-out: pTGI (converted))?
A: 21.4 µM

Q: And the GI50 (SF-295)?
A: 17.8 µM

Q: And the LC50 (50% net cell kill) (SF-295)?
A: 58.9 µM

Q: What about the TGI (SF-295; read-out: pTGI (converted)) of the same compound?
A: 32.4 µM

Q: What about the GI50 [2] of the same compound?
A: 26.9 µM

Q: And the CC50 [2, 8]?
A: > 100 µM

Q: What about the TGI ([2]; read-out: pTGI (converted)) of the same compound?
A: > 100 µM

Q: What about the growth at 100 µM (MCF7 [3]) of the same compound?
A: 0%

Q: And the CC50 (SK-OV-3; [8])?
A: > 100 µM

Q: And the TGI (SK-OV-3; read-out: pTGI (converted))?
A: 57.5 µM

Q: And the GI50 (CAKI-1)?
A: 16.2 µM

Q: And the CC50 (CAKI-1; [8])?
A: 79.4 µM

Q: And the TGI (CAKI-1; read-out: pTGI (converted))?
A: 36.3 µM

Q: What about the GI50 (OVCAR-8) of the same compound?
A: 14.8 µM

Q: And the CC50 (OVCAR-8; [8])?
A: > 100 µM

Q: What about the TGI (OVCAR-8; read-out: pTGI (converted)) of the same compound?
A: 39.8 µM

Q: What about the GI50 (PC-3) of the same compound?
A: 10.2 µM

Q: What about the CC50 (PC-3; [8]) of the same compound?
A: 72.4 µM

Q: And the TGI (PC-3; read-out: pTGI (converted))?
A: 27.5 µM

Q: What about the GI50 (COLO 205) of the same compound?
A: 15.5 µM

Q: And the LC50 (50% net cell kill) (COLO 205)?
A: 74.1 µM

Q: What about the TGI (COLO 205; read-out: pTGI (converted)) of the same compound?
A: 33.9 µM

Q: And the GI50 (SNB-19)?
A: 41.7 µM

Q: And the LC50 (SNB-19)?
A: > 100 µM

Q: And the TGI (SNB-19; read-out: pTGI (converted))?
A: > 100 µM

Q: And the GI50 (MCF7 [4])?
A: 13.2 µM

Q: And the CC50 (MCF7 [4]; [8])?
A: 53.7 µM

Q: And the TGI (MCF7 [4]; read-out: pTGI (converted))?
A: 26.3 µM

Q: And the GI50 (OVCAR-5)?
A: 20.9 µM

Q: What about the CC50 (OVCAR-5; [8]) of the same compound?
A: > 100 µM

Q: What about the TGI (OVCAR-5; read-out: pTGI (converted)) of the same compound?
A: 45.7 µM

Q: And the GI50 (MDA-MB-231)?
A: 2.88 µM

Q: And the CC50 (MDA-MB-231; [8])?
A: 64.6 µM

Q: And the TGI (MDA-MB-231; read-out: pTGI (converted))?
A: 13.8 µM

Q: What about the GI50 (SF-268 [5]) of the same compound?
A: 9.77 µM

Q: And the LC50 (SF-268 [5])?
A: 49 µM

Q: And the TGI (SF-268 [5]; read-out: pTGI (converted))?
A: 21.9 µM

Q: And the GI50 (MDA-MB-435)?
A: 10 µM

Q: What about the CC50 (MDA-MB-435; [8]) of the same compound?
A: 46.8 µM

Q: And the TGI (MDA-MB-435; read-out: pTGI (converted))?
A: 21.9 µM

Q: What about the GI50 (UO-31) of the same compound?
A: 11.5 µM

Q: And the CC50 (UO-31; [8])?
A: 72.4 µM

Q: And the TGI (UO-31; read-out: pTGI (converted))?
A: 28.8 µM

Q: What about the growth at 100 µM (SF-268 [6]) of the same compound?
A: 0%

Q: And the GI50 (TK-10)?
A: 28.2 µM

Q: And the CC50 (TK-10; [8])?
A: > 100 µM

Q: What about the TGI (TK-10; read-out: pTGI (converted)) of the same compound?
A: 57.5 µM

Q: And the GI50 (KM12)?
A: 13.2 µM

Q: What about the LC50 (50% net cell kill) (KM12) of the same compound?
A: > 100 µM

Q: And the TGI (KM12; read-out: pTGI (converted))?
A: 26.3 µM

Q: And the GI50 (UACC-257)?
A: 16.2 µM

Q: What about the CC50 (UACC-257; [8]) of the same compound?
A: 56.2 µM

Q: And the TGI (UACC-257; read-out: pTGI (converted))?
A: 30.2 µM

Q: What about the GI50 (NCI-H460 [7]) of the same compound?
A: 20.4 µM

Q: What about the LC50 (50% net cell kill) (NCI-H460 [7]) of the same compound?
A: > 100 µM

Q: And the TGI (NCI-H460 [7]; read-out: pTGI (converted))?
A: 47.9 µM

Q: What about the GI50 (U-251) of the same compound?
A: 13.5 µM

Q: And the LC50 (50% net cell kill) (U-251)?
A: 51.3 µM

Q: And the TGI (U-251; read-out: pTGI (converted))?
A: 26.3 µM

Q: And the GI50 (NCI-H522)?
A: 10 µM

Q: And the LC50 (NCI-H522)?
A: 47.9 µM

Q: And the TGI (NCI-H522; read-out: pTGI (converted))?
A: 21.9 µM
